{"data": "Results gathered from unrelated publications", "read-out": "metabolic stability", "host": "rat", "note": "Each line is one published result; the experiments were not run side by side."}
{"Compound": "COc1cnccc1Cn1nc(-c2ccc(CO)o2)c2ccccc21", "sample": "liver microsomes", "concentration": "1 µM", "pH": "pH 7.4", "half-life": "7 min"}
{"Compound": "N#Cc1ccc(C[C@H](Nc2nnc(-c3ccc(F)cc3)s2)C(=O)N2CCc3ccccc32)cc1", "sample": "liver microsomes", "concentration": "10 µM", "pH": "pH 7.4", "half-life": "19.3 min"}
{"Compound": "Cc1[nH]c(C)c(S(=O)(=O)Nc2ccc(C(F)(F)F)c(Cl)c2)c1C(=O)N1CCC(F)(F)C1", "sample": "liver microsomes", "half-life": "8 min"}
{"Compound": "OCc1ccc(-c2nn(Cc3ccncc3)c3ccccc23)o1", "sample": "liver microsomes", "concentration": "1 µM", "pH": "pH 7.4", "half-life": "12 min"}
{"Compound": "N#Cc1ccc(C[C@H](NC(=O)c2cc3ccc(F)cc3[nH]2)C(=O)N2CCc3ccccc32)cc1", "sample": "liver microsomes", "concentration": "10 µM", "pH": "pH 7.4", "half-life": "105 min"}
{"Compound": "COc1ccc(Cn2cc(CO[C@@H]3O[C@H]4[C@H](OC[C@H]4O)[C@H]3O)nn2)cc1", "sample": "liver microsomes", "half-life": "120 min"}
{"Compound": "N#Cc1ccc(C[C@H](Nc2nnc(-c3cccc(F)c3)s2)C(=O)N2CCc3ccccc32)cc1", "sample": "liver microsomes", "concentration": "10 µM", "pH": "pH 7.4", "half-life": "47 min"}
{"Compound": "Cc1[nH]c(C)c(S(=O)(=O)Nc2ccc(C(F)(F)F)c(Cl)c2)c1C(=O)N(C)C", "sample": "liver microsomes", "half-life": "5.7 min"}
{"Compound": "N#Cc1ccc(C[C@H](Nc2c(Nc3ccc(Br)cc3)c(=O)c2=O)C(=O)N2CCc3ccccc32)cc1", "sample": "liver microsomes", "concentration": "10 µM", "pH": "pH 7.4", "half-life": "38 min"}
{"Compound": "NCc1ccc(-c2nn(Cc3ccccc3)c3ccccc23)o1", "sample": "liver microsomes", "concentration": "1 µM", "pH": "pH 7.4", "half-life": "> 30 min"}
{"Compound": "O=C1c2ccccc2C(=O)N1CCCN1CCN(C(c2ccc(F)cc2)c2ccc(F)cc2)CC1", "sample": "liver microsomes", "concentration": "100 ng/mL", "half-life": "3.9 min"}
{"Compound": "C=CCn1c(=O)c2cnc(Nc3ccc(N4CCN(C)CC4)cc3)nc2n1-c1ccc2c(n1)[C@@](O)(CC)CC2", "sample": "hepatocytes", "half-life": "175 min"}
{"Compound": "COc1ccccc1Cn1nc(-c2ccc(CO)o2)c2ccccc21", "sample": "liver microsomes", "concentration": "1 µM", "pH": "pH 7.4", "half-life": "2 min"}
